The structures appear in SMILES notation. Activity calls are given as the source filed them. Where only a bound is given, the exact number is not on record here.

Here are results for two compounds from ChEMBL document CHEMBL3603779, “Identification and Optimization of Benzimidazole Sulfonamides as Orally Bioavailable Sphingosine 1-Phosphate Receptor 1 Antagonists with in Vivo Activity” (J Med Chem, 2015).

In data set [1] the test system is Mus musculus. The experiment in a line: Increase in pulmonary vascular permeability in NCr mouse lung assessed as induction of capillary leakage in at 20 mg/kg, po administered a single oral dose by Evans blue dye assay. Format: functional, organism-based. In a few lines: (§1)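 Female NCr nude mice (4 per cohort) given a single oral dose, 20 or 50 mg/kg, or vehicle (0.5% HPMC, 0.1% Tween 80). Evans blue dye (20 mg/kg) injected 1 h later. After 30 min, mice anesthetized and perfused with 0.9% saline; lung dye measured by spectrophotometry and normalized to vehicle-treated animals.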

Data set [2] concerns Calu-6. The experiment in a line: Increase in pulmonary vascular permeability in tumor of human Calu6 cells xenografted NCr mouse assessed as induction of capillary leakage in at 20 mg/kg, po by Evans blue dye assay. It is filed as functional, organism-based.
Data set [3] has as its system COLO 205. The experiment in a line: Increase in pulmonary vascular permeability in tumor of human COLO205 cells xenografted NCr mouse assessed as induction of capillary leakage in at 20 mg/kg, po by Evans blue dye assay. Format: functional, organism-based. Background: In xenograft studies the graft and the host belong to different species.
Data set [4] can be described thus: Clearance in Han Wistar rat at 3 mg/kg, iv by LCMS/MS method. It is filed as ADME, organism-based. The settings on record: in vivo.
Data set [5] in a line: Half life in Han Wistar rat at 3 mg/kg, iv by LCMS/MS method. The note with it: in vivo. It is filed as ADME, organism-based.
A short description of data set [6]: Volume of distribution at steady state in beagle dog at 2.5 mg/kg, iv. The settings on record: in vivo, read-out: Vdss. It is filed as ADME, organism-based, Canis lupus familiaris.
A short description of data set [7]: Half life in beagle dog at 2.5 mg/kg, iv by LCMS/MS method. It is filed as ADME, organism-based, Canis lupus familiaris. The settings on record: in vivo.
Data set [8] can be described thus: Cmax in beagle dog at 10 mg/kg, po by LCMS/MS method. Format: ADME, organism-based, Canis lupus familiaris. Also on record: dose 10 mg/kg, route oral. The settings on record: in vivo.
A short description of data set [9]: Oral bioavailability in beagle dog at 10 mg/kg by LCMS/MS method. It is filed as ADME, organism-based, Canis lupus familiaris. The note with it: in vivo.
The target in data set [10] is Voltage-gated inwardly rectifying potassium channel KCNH2 (Homo sapiens, UniProt Q12809).
In data set [11] the test system is Calu-6. The experiment in a line: Antitiumor activity against human Calu6 cells xenografted in NCr mouse assessed as tumor growth at 20 mg/kg, po bid dosed on day 13 to 32.
Data set [12] deals with Mus musculus. The experiment in a line: Increase in pulmonary vascular permeability in NCr mouse lung assessed as induction of capillary leakage in at 50 mg/kg, po administered a single oral dose by Evans blue dye assay. It is filed as functional, organism-based. In a few lines: as §1
The nature of data set [13]: Antitiumor activity against human Calu6 cells xenografted in NCr mouse assessed as tumor growth at 50 mg/kg, po bid dosed on day 11 to 33. It is filed as functional. The note with it: Calu-6, po, read-out: GI. In a few lines: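 Calu6 xenografts in female NCr-nude mice, oral dosing twice daily. Schedules: 20 mg/kg BID on days 13-32, or 50 mg/kg BID on days 11-33. Vehicle (HPMC) controls n=20, treated n=14. Tumor volume compared with controls.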

In data set [14] the test system is Calu-6. The experiment in a line: Increase in pulmonary vascular permeability in tumor of human Calu6 cells xenografted NCr mouse assessed as induction of capillary leakage in at 50 mg/kg, po by Evans blue dye assay. Format: functional, organism-based.
Data set [15] has as its system COLO 205. The experiment in a line: Increase in pulmonary vascular permeability in tumor of human COLO205 cells xenografted NCr mouse assessed as induction of capillary leakage in at 50 mg/kg, po by Evans blue dye assay. Format: functional, organism-based.
Data set [16] can be described thus: Clearance in Han Wistar rat at 4 mg/kg, iv by LCMS/MS method. Format: ADME, organism-based. The settings on record: in vivo.
A short description of data set [17]: Volume of distribution at steady state in Han Wistar rat at 4 mg/kg, iv by LCMS/MS method. It is filed as ADME, organism-based. The note with it: in vivo, read-out: Vdss.
The nature of data set [18]: Half life in Han Wistar rat at 4 mg/kg, iv by LCMS/MS method. Format: ADME, organism-based. The settings on record: in vivo.
The nature of data set [19]: Clearance in beagle dog at 2 mg/kg, iv by LCMS/MS method. The settings on record: in vivo. Format: ADME, organism-based, Canis lupus familiaris.
Data set [20] can be described thus: Volume of distribution at steady state in beagle dog at 2 mg/kg, iv by LCMS/MS method. The note with it: in vivo, read-out: Vdss. It is filed as ADME, organism-based, Canis lupus familiaris.
A short description of data set [21]: Half life in beagle dog at 2 mg/kg, iv by LCMS/MS method. It is filed as ADME, organism-based, Canis lupus familiaris. The settings on record: in vivo.
Data set [22] in a line: Cmax in beagle dog at 5 mg/kg, po by LCMS/MS method. It is filed as ADME, organism-based, Canis lupus familiaris. The settings on record: in vivo. More on the design: dose 5 mg/kg, route oral.
The nature of data set [23]: Oral bioavailability in beagle dog at 5 mg/kg by LCMS/MS method. Format: ADME, organism-based, Canis lupus familiaris. The settings on record: in vivo.

Voltage-gated inwardly rectifying potassium channel KCNH2, sequence (Q12809 whole entry): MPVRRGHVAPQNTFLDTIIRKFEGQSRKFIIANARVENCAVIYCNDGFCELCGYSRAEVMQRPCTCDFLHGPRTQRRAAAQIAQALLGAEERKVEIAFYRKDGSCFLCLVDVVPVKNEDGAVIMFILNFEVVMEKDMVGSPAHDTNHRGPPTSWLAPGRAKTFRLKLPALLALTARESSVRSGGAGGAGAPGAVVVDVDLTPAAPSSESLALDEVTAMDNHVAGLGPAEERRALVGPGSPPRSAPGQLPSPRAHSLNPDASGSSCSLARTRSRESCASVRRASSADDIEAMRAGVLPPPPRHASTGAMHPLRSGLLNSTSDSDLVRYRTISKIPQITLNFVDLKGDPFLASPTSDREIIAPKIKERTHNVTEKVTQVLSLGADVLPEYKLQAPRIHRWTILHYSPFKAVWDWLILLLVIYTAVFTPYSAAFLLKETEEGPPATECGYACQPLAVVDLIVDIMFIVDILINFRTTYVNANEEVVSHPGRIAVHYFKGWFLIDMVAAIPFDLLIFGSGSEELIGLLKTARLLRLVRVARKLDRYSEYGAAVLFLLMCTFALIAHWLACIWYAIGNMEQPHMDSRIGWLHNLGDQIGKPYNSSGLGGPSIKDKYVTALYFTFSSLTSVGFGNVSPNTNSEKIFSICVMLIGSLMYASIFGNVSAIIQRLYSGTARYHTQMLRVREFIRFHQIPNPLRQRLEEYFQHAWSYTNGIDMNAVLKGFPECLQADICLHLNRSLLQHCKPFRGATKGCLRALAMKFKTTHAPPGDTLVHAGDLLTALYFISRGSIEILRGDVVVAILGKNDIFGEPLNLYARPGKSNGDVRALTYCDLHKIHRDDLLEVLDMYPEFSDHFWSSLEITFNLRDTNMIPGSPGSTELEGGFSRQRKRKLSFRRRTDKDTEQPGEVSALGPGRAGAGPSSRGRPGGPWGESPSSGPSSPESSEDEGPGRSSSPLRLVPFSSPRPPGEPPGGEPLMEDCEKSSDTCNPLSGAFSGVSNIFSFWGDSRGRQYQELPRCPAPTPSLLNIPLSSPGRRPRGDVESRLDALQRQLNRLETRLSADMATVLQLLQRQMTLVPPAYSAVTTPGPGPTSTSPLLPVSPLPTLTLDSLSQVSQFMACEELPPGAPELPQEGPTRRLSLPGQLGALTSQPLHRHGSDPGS

By clearance is commonly meant the volume of plasma or blood freed of the substance per unit of time. As a reminder, the half-life is the time needed for the level to fall by half in the phase considered. Read a high half-life as slow decline. As a reminder, the Cmax is the peak of the concentration-time curve. By bioavailability is commonly meant dose-corrected exposure relative to a reference, in per cent. Usually IC50 stands for the point on the concentration scale where inhibition reaches its midpoint. As for `CCn1c([C@@H](C)NS(=O)(=O)c2ccc(C#N)nc2)nc2cnc(C(F)(F)F)cc21`, the outcome with Mus musculus [1] was Active. The result in the data set with Calu-6 [2] and in the data set on COLO 205 [3] was inactive. This compound came in with a clearance in data set [4] of 8 mL/min/kg. Moreover, the half-life in data set [5] was 2.4 h; in data set [7], 4.9 h. In data set [6], the Vd was determined as 0.6 L/kg. This compound gave a Cmax in data set [8] of 31.1 µM. In addition, the bioavailability in data set [9] is 81%. This compound gave a 50% inhibitory concentration (IC50) in [10] greater than 200 µM. In addition, the “growth inhibition (GI)” value in the data set with Calu-6 [11] is “inactive”.
Regarding `CCn1c([C@@H](C)NS(=O)(=O)c2ccc(C#N)nc2)nc2cnc(C3CC3)cc21`, the outcome in the data set with Mus musculus [12] was Active. In addition, the inhibition in vivo at 50 mg/kg in data set [13] was found to be 32%. The outcome with Calu-6 [14] and in the data set with COLO 205 [15] was inactive. Besides, the results for the clearance in [16] and in data set [19] were 10 mL/min/kg and 2 mL/min/kg, respectively. For the same compound, the Vd came out at 1.3 L/kg in data set [17] and 0.7 L/kg in data set [20]. Moreover, the half-life in [18] is 2.9 h; in data set [21], 4.6 h. The compound further had a Cmax in data set [22] of 10.7 µM. In data set [23], this compound came in with a bioavailability of 71%.
